Bioassay records from PubChem BioAssay.
Myeloid diff 2 – myeloid differentiation induction; calls only at 10 µM; hit rate 1% among 360,000; AID 624256; ER-HoxA9 myeloid progenitors, lysozyme-GFP differentiation, flow cytometry;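 active means normalized GFP-positive differentiation at or above the plate's own cutoff, the solvent-only control mean plus 3 SD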;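 further: cells exposed to compound for four days before flow analysis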
ABCB6 inh MLPCN – inhibitors of human ABC transporter ABCB6. K562-ABCB6 porphyrin accumulation, flow cytometry, 1 h; active compounds read low. fluorescence ratio to DMSO, % at 10 µM. hit rate 0.19% among 360,000. AID 602162;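 active means fluorescence ratio to DMSO below 75%, the collection mean minus 3 SD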;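 further: signal is porphyrin accumulated inside mitochondria; 100% equals median channel fluorescence of DMSO control wells; lower ratio means ABCB6 inhibition with less porphyrin fluorescence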
Target sequence (Q9NP58 whole entry, looked up): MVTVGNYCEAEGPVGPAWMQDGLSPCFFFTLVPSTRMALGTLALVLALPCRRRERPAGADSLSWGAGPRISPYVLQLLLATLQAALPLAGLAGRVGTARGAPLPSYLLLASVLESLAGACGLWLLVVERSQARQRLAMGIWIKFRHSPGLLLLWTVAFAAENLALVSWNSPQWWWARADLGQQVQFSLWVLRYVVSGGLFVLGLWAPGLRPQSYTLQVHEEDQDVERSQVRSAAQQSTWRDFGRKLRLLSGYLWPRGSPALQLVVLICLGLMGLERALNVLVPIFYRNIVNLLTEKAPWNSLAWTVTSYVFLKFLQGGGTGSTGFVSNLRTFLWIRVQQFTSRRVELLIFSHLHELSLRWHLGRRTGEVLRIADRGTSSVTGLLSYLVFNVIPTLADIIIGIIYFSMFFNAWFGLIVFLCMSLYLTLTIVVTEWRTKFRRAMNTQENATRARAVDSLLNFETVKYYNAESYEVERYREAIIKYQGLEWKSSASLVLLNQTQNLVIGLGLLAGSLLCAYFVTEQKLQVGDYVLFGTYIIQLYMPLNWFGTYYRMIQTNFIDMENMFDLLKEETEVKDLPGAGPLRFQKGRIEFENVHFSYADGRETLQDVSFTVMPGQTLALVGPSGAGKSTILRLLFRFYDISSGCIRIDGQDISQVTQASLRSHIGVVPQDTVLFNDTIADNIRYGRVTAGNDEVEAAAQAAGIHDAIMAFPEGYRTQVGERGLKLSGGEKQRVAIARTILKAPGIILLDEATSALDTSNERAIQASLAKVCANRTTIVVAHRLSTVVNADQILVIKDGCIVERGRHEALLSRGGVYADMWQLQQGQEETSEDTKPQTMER
Xi reactivation – activators of X-chromosome reactivation in mouse fibroblasts | hit rate 0.055% among 360,000 | AID 743238 | XiGFP mouse fibroblasts, % GFP-positive cells imaging, 3 d; cells co-treated with 5-aza-dC sensitizer; scaled so ellipticine positive control = 100% | activation, % at 7.58 µM;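 active means mean normalized replicate activation at least 10% and every replicate at or above 10%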;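 further: 0% = median of on-plate neutral control wells and 100% = ellipticine 6 µM median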
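System: XiGFP fibroblasts, SV40-immortalized. Medium: DMEM plus 5-aza-dC sensitizer. Doses: single point. Timing: 3 d treatment, 15 min room-temperature fixation. Control set: ellipticine 6 µM.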
Myeloid diff CP1 – myeloid differentiation induction; shares compounds with Myeloid diff 2; ER-HoxA9 myeloid progenitors, GFP/Mac1 double-positive flow; calls only; hit rate 2% among 2,300; AID 651706;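 active means share of green or green-and-red cells above 9 and 9% in run 1 or 4 and 3% in run 2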
GFP autofluor – counter-screen for myeloid differentiation promoters: compound fluorescence; hit rate 7.4% among 2,300; AID 651707; ER-HoxA9 myeloid progenitors, no estrogen, GFP autofluorescence flow cytometry; vehicle wells 0%, positive control 100%; fluorescence response, % (concentration not given with the values); shares compounds with Myeloid diff 2;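 active means over 5% cells positive for green fluorescent reporter, or over 2% positive for both it and APC stain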;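 further: range taken on the double positive population between DMSO and positive control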
The depositor's hits bear a star; i = inactive; ? = inconclusive; · = no result shown; + = active, no number. The sample as a whole holds a higher share of hits than the screen did.

SMILES	Myeloid diff 2	ABCB6 inh MLPCN	Xi reactivation	Myeloid diff CP1	GFP autofluor
CCCCn1c(-c2cccs2)nc2nc3ccccc3nc21	i	100.0	·	·	·
COc1ccc2c(c1)O/C(=C\c1ccco1)C2=O	i	101.0	-0.1	·	·
O=C(c1cccnc1)N1CC2(C1)[C@@H](c1ccccc1)[C@@H](CO)N2CC1CC1	·	·	0.0	·	·
CC(C)c1cc(N2CCN(C(=O)c3ccco3)CC2)n2c(nc3ccccc32)c1C#N	i	97.0	-0.1	·	·
CCCC(=O)C1=C(O)C(C(=O)OC)C(C)(C)CC1=Nc1ccccc1 (stereo not given)	i	96.0	·	i	0.3
O=C(C[C@@H]1C=C[C@@H](NS(=O)(=O)c2ccc(F)cc2)[C@@H](CO)O1)NCc1ccc(Cl)c(Cl)c1	·	·	-0.2	·	·
COc1ccc(S(=O)(=O)N(C)C[C@@H]2Oc3ccc(NC(=O)Cn4cnnn4)cc3CC(=O)N([C@H](C)CO)C[C@H]2C)cc1	·	·	-0.1	·	·
CCS(=O)(=O)N1CC(=O)N2[C@@H](CO)[C@H](c3ccc(-c4ccccc4C)cc3)[C@@H]2C1	·	·	0.2	·	·
CCCc1cc(=O)[nH]c(SCC(=O)Nc2cccc3ccccc23)n1	·	98.0	0.0	·	·
COc1ccc(/C=C/C(=O)NC2CCCCCCC2)cc1S(=O)(=O)N1CCOCC1	i	98.0	0.2	i	0.2
C[n+]1ccccc1/C=C/c1ccc(F)c(F)c1	i	96.0	0.3	·	·
COCC(=O)N(C)C[C@H]1Oc2cc(-c3ccncc3)ccc2S(=O)(=O)N([C@H](C)CO)C[C@H]1C	·	·	-0.9	·	·
CO[C@@H]1CN(C)C(=O)c2ccc(NS(C)(=O)=O)cc2OC[C@H](C)N(Cc2ccccc2)C[C@@H]1C	·	·	1.0	·	·
Cc1onc(-c2c(Cl)cccc2Cl)c1NC(=O)NNc1ccccc1	+	102.0	0.2	i	0.5
CNC(=O)c1c(NC(=O)c2ccc(S(=O)(=O)N3CCCCC3)cc2)sc2c1CCN(C(C)C)C2	?	89.0	0.1	·	·
Cc1cccc(-c2nnc3sc(-c4ccccc4)nn23)c1	i	96.0	·	·	·
O=C(O)CCC(=O)Nc1ccc(Cc2ccc(NC(=O)CCC(=O)O)cc2)cc1	+	103.0	·	i	0.0
COc1ccc(NC(=S)NC(NC(=O)C(C)C)C(Cl)(Cl)Cl)c([N+](=O)[O-])c1 (stereo not given)	+	102.0	·	i	0.8
C[C@H]1CN([C@@H](C)CO)C(=O)Cc2cc(NS(=O)(=O)c3ccc(F)cc3)ccc2O[C@@H]1CN(C)C(=O)Nc1cccc2ccccc12	·	·	-1.0	·	·
CO[C@@H]1CN(C)C(=O)c2ccc(NC(=O)Nc3ccccc3F)cc2OC[C@@H](C)N(C(=O)c2cnccn2)C[C@H]1C	·	·	-0.1	·	·
COc1ccc(S(=O)(=O)Nc2cccc3c2O[C@H](CN(C)S(=O)(=O)c2c(C)noc2C)[C@H](C)CN([C@@H](C)CO)C3=O)cc1	·	·	1.4	·	·
CCOC(=O)c1ccc(NC(=O)Nc2cccc(C)n2)cc1	i	90.0	0.7	·	·
CCCCCCC[C@@H](C/C=C/CCC(=O)N(C)C/C(=C/Cl)C/C(=C\C(=O)N1C[C@H](O)CC1=O)OC)OC	i	100.0	-0.1	i	4.6
O=C(NC1CCN(Cc2ccccc2)CC1)C1CCCN(c2nnc(-n3cccc3)s2)C1 (stereo not given)	i	95.0	0.3	i	0.0
CCCOc1ccc(Cc2nn3c(=O)/c(=C/c4ccco4)sc3nc2=O)cc1	i	105.0	·	i	0.0
SMILES	Myeloid diff 2	ABCB6 inh MLPCN	Xi reactivation	Myeloid diff CP1	GFP autofluor
O=C(N[C@H]1CC[C@H](CCNS(=O)(=O)c2ccc(F)cc2)O[C@@H]1CO)C1CCOCC1	·	·	0.0	·	·
COc1ccc(CCNS(=O)(=O)c2cccc(F)c2)cc1OC	i	103.0	·	i	0.0
CC(C)Nc1nc(-c2ccccc2F)c2sc(-c3ccccc3)cc2n1	i	96.0	0.0	·	·
COc1ccc(-c2csc(C(O)c3ccc(F)c(OC)c3)n2)cn1 (stereo not given)	·	96.0	-0.2	·	·
COc1cccc(C(=O)Nc2ccc3c(c2)C(=O)N(C)C[C@H](OC)[C@@H](C)CN(C(=O)C2CCCC2)[C@@H](C)CO3)c1	·	·	0.0	·	·
O=C(NCC[C@H]1CC[C@H](NS(=O)(=O)c2cccc(F)c2)[C@@H](CO)O1)Nc1cc(F)ccc1F	·	·	3.2	·	·
COc1ccc(NC(=O)C2CCC(=O)N2)cc1 (stereo not given)	i	106.0	·	i	0.0
CS(=O)(=O)Nc1ccc2c(c1)[C@H]1C[C@H](CC(=O)NCc3ccc(Oc4ccccc4)cc3)O[C@@H](CO)[C@H]1O2	·	·	0.0	·	·
CCc1ccc2c(Cl)c(C(=O)N/N=C/c3c[nH]c4ccccc34)sc2c1	i	94.0	·	·	·
Cn1cnc(S(=O)(=O)N[C@H]2CC[C@@H](CC(=O)NCC3CC3)O[C@@H]2CO)c1	·	·	-0.3	·	·
C[C@H]1CN([C@@H](C)CO)C(=O)CCCn2nncc2CO[C@H]1CN(C)Cc1ccc(C(F)(F)F)cc1	·	·	-0.2	·	·
O=C(C[C@@H]1CC[C@H]2[C@@H](COC[C@@H](O)CN2C(=O)Nc2cccc(Cl)c2)O1)N1CCCCC1	·	·	0.0	·	·
CCOC(=O)c1[nH]c2ccccc2c1NC(=O)c1ccc(Br)o1	+	96.0	·	i	0.0
Cc1noc(C)c1S(=O)(=O)Nc1ccc2c(c1)C(=O)N([C@@H](C)CO)C[C@H](C)[C@H](CN(C)C(=O)CCCN(C)C)OCCCC[C@@H](C)O2	·	·	0.0	·	·
COc1ccc(C2C(C(C)=O)=C(O)C(=O)N2CCCn2ccnc2)cc1OC (stereo not given)	i	90.0	·	·	·
Cc1noc(C)c1NC(=O)NCC[C@H]1CC[C@H](NC(=O)c2ccccc2)[C@H](CO)O1	·	·	0.2	·	·
CC(C)Oc1ccccc1C1NC(=O)CCC1[N+](=O)[O-] (stereo not given)	i	109.0	0.2	i	0.0
C=CCN(c1ccccc1OC)S(=O)(=O)c1cccc(C(=O)NCc2ccco2)c1	i	101.0	0.0	·	·
O=C(Nc1cc(F)ccc1F)N1C[C@@H]2[C@H](c3ccccc31)[C@@H](CO)N2C(=O)c1ccccc1	·	·	0.0	·	·
O=C(N/N=C/c1ccncc1)c1cc([N+](=O)[O-])cc([N+](=O)[O-])c1O	i	101.0	·	i	0.3
CCC(=O)N1[C@H](CO)[C@@H](c2ccccc2)C12CN(CCC(F)(F)F)C2	·	·	0.0	·	·
CC(C)Nc1nc(NCCN2CCCC2)c2sc(-c3ccccc3)cc2n1	+	101.0	0.1	i	0.5
CCn1nc(-c2ccccc2)c2nc3ccccc3nc21	i	118.0	·	·	·
C[C@@H]1CN(C)C(=O)c2cccc(NS(C)(=O)=O)c2O[C@@H]1CN(C)S(C)(=O)=O	·	·	0.2	·	·
O=C(Nc1ccc2c(c1)[C@H]1C[C@@H](CC(=O)N3CCOCC3)O[C@H](CO)[C@H]1O2)c1cccnc1	·	·	0.0	·	·
SMILES	Myeloid diff 2	ABCB6 inh MLPCN	Xi reactivation	Myeloid diff CP1	GFP autofluor
Cc1cccc(Cn2c(=O)n(-c3ccc(CC(=O)NCc4ccco4)cc3)c(=O)c3sccc32)c1	i	86.0	0.0	i	0.2
O=C(NCC1CC1)[C@H]1[C@H](CO)[C@H]2Cn3c(cccc3=O)[C@@H]1N2C(=O)c1cccnc1	·	·	0.2	·	·
Cc1ccc(OCc2ccc(C(=O)NN)o2)cc1C	i	96.0	0.0	·	·
COc1ccc(-c2csc(C(O)c3ccc(F)c(F)c3)n2)cn1 (stereo not given)	+	96.0	0.0	i	0.6
Oc1ccc2ccccc2c1C=NC1CCCCC1	i	110.0	0.3	·	·
CCC(C)NC(=O)Cn1c(=O)n(-c2ccccc2)c(=O)c2ccc(C(=O)NCc3ccco3)cc21 (stereo not given)	i	90.0	·	·	·
